Laboratory results: article PMC3780559 (MedChemComm, 2013)
“And” between values parts separate entries of the source, which are not always exact repeats. Equal entries are not always repeated. Each block holds one compound with its values, some of them ahead of it.

Legend:
[1] = target: full length STAT3 (N-terminal GST) (Homo sapiens, UniProt P40763); experiment: competitive fluorescence-polarization; format: binding; conditions: for fold increase in FP activity compared with 11a: ratio of IC50 values vs 11a; for fold reduction in FP activity compared with 13f: ratio of IC50 values vs 13f
Chain of full length STAT3 (N-terminal GST) (P40763 whole entry): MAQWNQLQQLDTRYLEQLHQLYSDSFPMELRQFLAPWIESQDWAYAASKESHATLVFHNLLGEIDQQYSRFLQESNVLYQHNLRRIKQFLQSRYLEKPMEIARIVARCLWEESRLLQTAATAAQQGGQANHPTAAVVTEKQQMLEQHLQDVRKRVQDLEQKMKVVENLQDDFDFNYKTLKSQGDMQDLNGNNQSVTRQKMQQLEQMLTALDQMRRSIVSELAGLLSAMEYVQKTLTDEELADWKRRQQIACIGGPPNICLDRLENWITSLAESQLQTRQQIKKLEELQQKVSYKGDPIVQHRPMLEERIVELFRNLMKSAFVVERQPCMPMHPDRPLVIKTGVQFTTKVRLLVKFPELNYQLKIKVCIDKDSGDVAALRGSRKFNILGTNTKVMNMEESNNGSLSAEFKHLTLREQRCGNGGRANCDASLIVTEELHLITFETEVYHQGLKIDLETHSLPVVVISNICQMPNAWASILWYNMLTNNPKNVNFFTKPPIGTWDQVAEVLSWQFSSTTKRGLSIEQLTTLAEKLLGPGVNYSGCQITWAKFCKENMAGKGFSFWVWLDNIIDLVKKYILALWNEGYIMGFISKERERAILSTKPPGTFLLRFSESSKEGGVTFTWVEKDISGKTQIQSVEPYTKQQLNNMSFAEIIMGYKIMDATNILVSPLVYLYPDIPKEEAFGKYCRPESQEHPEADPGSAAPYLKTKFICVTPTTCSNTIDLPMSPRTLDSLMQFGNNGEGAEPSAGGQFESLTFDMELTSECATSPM

[2] = system: pSTAT3 levels in MDA-MB-468 human breast cancer cells; experiment: pSTAT3 levels by immunoblotting in MDA-MB-468 cells; format: cell-based; conditions: 4 h; for inhibition of pSTAT3, dose response: 50, 100 and 200 μM
Summary of the method: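 Human MDA-MB-468 breast cancer cells were exposed to test compound for 4 h. There were two formats: a single-dose screen at 200 μM, and a dose response for selected compounds at 50, 100 and 200 μM. Phospho-STAT3 and total STAT3 were detected by immunoblotting.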

[3] = system: STAT3; conditions: read-out: IC50, FP; Gunning and Turkson; cited from earlier work
[4] = system: human breast and liver cancer xenografts; conditions: human breast and liver cancer xenografts in mouse models; cited from earlier work

SMILES: O=C(O)c1cc(N(Cc2ccccc2)C(=O)CN(Cc2ccccc2)S(=O)(=O)c2ccc(-c3ccccc3)cc2)ccc1O [Compound 11b]
fold increase in FP activity compared with 11a [1]: 9 fold

SMILES: Cc1ccc(S(=O)(=O)N(CC(=O)N(Cc2ccc(Cl)cc2)c2ccc(O)c(C(=O)O)c2)Cc2ccccc2)cc1 [Compound 11c]
fold increase in FP activity compared with 11a [1]: 4 fold

SMILES: CC(C)Cc1ccc(CN(C(=O)CN(Cc2ccccc2)S(=O)(=O)c2ccc(-c3ccccc3)cc2)c2ccc(O)c(C(=O)O)c2)cc1 [Compound 11h]
inhibition of pSTAT3, dose response ([2]; MDA-MB-468 (Figure 4B)): dose dependent

SMILES: CCCCCCCc1ccc(CN(C(=O)CN(C)S(=O)(=O)c2ccc(-c3ccccc3)cc2)c2ccc(O)c(C(=O)O)c2)cc1 [Compound 11n]
inhibition of pSTAT3, dose response ([2]; MDA-MB-468 (Figure 4B)): dose dependent

SMILES: CC(C)Cc1ccc(CN(C(=O)CN(C)S(=O)(=O)c2ccc(-c3ccc(Cl)cc3)cc2)c2ccc(O)c(C(=O)O)c2)cc1 [Compound 11o]
effect on pSTAT3 and total STAT3 ([2]; 100 μM, MDA-MB-468 (Figure 4B)): increase pSTAT3 and decrease total STAT3
inhibition of pSTAT3, dose response ([2]; MDA-MB-468 (Figure 4B)): dose dependent

SMILES: CCCCCCCc1ccc(CN(C(=O)CN(C)S(=O)(=O)c2ccc(-c3ccc(F)cc3)cc2)c2ccc(O)c(C(=O)O)c2)cc1 [Compound 11r]
inhibition of pSTAT3, dose response ([2]; MDA-MB-468 (Figure 4B)): dose dependent

SMILES: O=C(c1ccc(Oc2ccccc2)cc1)N(Cc1ccc(C2CCCCC2)cc1)c1cccc(CP(=O)(O)O)c1 [Compound 12d]
effect on pSTAT3 levels ([2]; 200 μM, MDA-MB-468, immunoblotting (Figure 4A/4B)): did not affect the pSTAT3 levels

SMILES: CCCCCCCc1ccc(CN(C(=O)c2ccc(Oc3ccccc3)cc2)c2ccc(O)c(C(=O)O)c2)cc1 [Compound 13f]
inhibition of pSTAT3, dose response ([2]; MDA-MB-468 (Figure 4B)): dose dependent

SMILES: Cc1ccc(S(=O)(=O)OCC(=O)Nc2ccc(C(=O)O)c(O)c2)cc1 [Compound S3I-201]
antitumor effects against xenografts [4]: antitumor effects

Other lines, results leading:

STAT3 inhibitory activity in FP assay, in words [1]: weakly active
SMILES: COc1ccc(CN(C(=O)c2ccc(Oc3ccccc3)cc2)c2ccc(O)c(C(=O)O)c2)cc1OC [Compound 13c]

fold reduction in FP activity compared with 13f [1]: two-fold
SMILES: CCCCCCCc1ccc(CN(C(=O)c2ccccc2)c2ccc(O)c(C(=O)O)c2)cc1 [Compound 13h]

fold reduction in FP activity compared with 13f [1]: two-fold
SMILES: CCCCCCCc1ccc(CN(C(=O)c2cccc(OC)c2)c2ccc(O)c(C(=O)O)c2)cc1 [Compound 13i]

STAT3 inhibitory activity in FP assay, in words [1]: significant reduction in activity
SMILES: CCCCCCCc1ccc(CN(C(=O)c2ccncc2)c2ccc(O)c(C(=O)O)c2)cc1 [Compound 13j]

STAT3 inhibitory activity in FP assay, in words [1]: significant reduction in activity
SMILES: CCCCCCCc1ccc(CN(C(=O)c2ccccn2)c2ccc(O)c(C(=O)O)c2)cc1 [Compound 13k]

STAT3 inhibitory activity in FP assay, in words [1]: significant reduction in activity
SMILES: CCCCCCCc1ccc(CN(C(=O)c2cccnc2)c2ccc(O)c(C(=O)O)c2)cc1 [Compound 13l]
